CHO parental Ca: counter-screen: ATP calcium response change in parental CHO cells; 0.63% of 330,000 active; parental CHO-K1, ATP-induced calcium, Fluo-8 fluorescence; inhibition, % at 5.6 µM;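 active = inhibition above that plate's mean sample inhibition plus 3 SD, cut at about 26% in these data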;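 also: 0% = ATP-challenged DMSO wells and 100% = DMSO wells without ATP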
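Material: Parental CHO cells | Reagent: ATP | Compound dosing: Single nominal dose of 5.6 µM per compound | Detection: Intracellular calcium via Fluo-8 no-wash fluorescent dye | Read-out: % inhibition of ATP-induced calcium mobilization | Benchmarks: Low control ATP plus DMSO, high control DMSO only | Replicates: Singlicate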
TAAR1 antagonist: antagonists of human TAAR1 | AID 624466 | inhibition, % at 3 µM | 1.5% of 360,000 active | Q96RJ0 | CHO RD-HGA16 TAAR1, Fluo-8 calcium fluorescence, antagonist;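 active = inhibition above a per-plate cutoff, the mean inhibition of test compounds on that plate plus 3 SD, cut at about 49% in these data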;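 also: 0% = DMSO plus EC80 beta-PEA response and 100% = DMSO alone without agonist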
Target sequence (Q96RJ0 whole entry, looked up): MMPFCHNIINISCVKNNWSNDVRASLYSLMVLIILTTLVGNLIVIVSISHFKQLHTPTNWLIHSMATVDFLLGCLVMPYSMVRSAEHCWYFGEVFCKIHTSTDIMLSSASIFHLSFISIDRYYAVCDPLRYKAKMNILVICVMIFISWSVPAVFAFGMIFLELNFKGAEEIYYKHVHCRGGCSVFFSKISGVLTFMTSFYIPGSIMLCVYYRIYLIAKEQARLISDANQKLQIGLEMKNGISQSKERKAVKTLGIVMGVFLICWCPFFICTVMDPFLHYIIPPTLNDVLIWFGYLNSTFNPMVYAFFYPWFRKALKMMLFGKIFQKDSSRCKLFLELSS
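Test system – hTAAR1-expressing CHO RD-HGA16 cells, Gα16-coupled · Reagent – β-PEA at EC80 concentration, post-compound challenge · Compound dosing – 3 µM, single point · Timing – 140 s kinetic read after compound, 140 s after agonist · Detection – Fluo-8 intracellular calcium dye fluorescence, real-time kinetic reads · Control set – DMSO and EC80 PEA controls · Repeats – n of 1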
OX1R antag-1: antagonists of human orexin 1 receptor (OX1R). O43613. OX1R-expressing cells, FRET antagonist read-out. inhibition, % at 6.6 µM. 1.8% of 330,000 active. AID 485270; in the data active = inhibition mostly above about 38%, no sharp cut-off; inactive = mostly below about 40%;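 also: 0% = agonist challenge alone and 100% = reference antagonist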
GPR7 antagonist: blocks human GPR7 receptor signaling | P48145 | 1.1% of 290,000 active | GPR7-expressing cells, fluorescence antagonist assay | inhibition, % at 4.4 µM; in the data active = inhibition above about 16%, passing the limit was not always enough;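 also: cells stimulated with the agonist NPW; 0% = agonist with vehicle and 100% = vehicle without agonist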
Target sequence (P48145 whole entry, looked up): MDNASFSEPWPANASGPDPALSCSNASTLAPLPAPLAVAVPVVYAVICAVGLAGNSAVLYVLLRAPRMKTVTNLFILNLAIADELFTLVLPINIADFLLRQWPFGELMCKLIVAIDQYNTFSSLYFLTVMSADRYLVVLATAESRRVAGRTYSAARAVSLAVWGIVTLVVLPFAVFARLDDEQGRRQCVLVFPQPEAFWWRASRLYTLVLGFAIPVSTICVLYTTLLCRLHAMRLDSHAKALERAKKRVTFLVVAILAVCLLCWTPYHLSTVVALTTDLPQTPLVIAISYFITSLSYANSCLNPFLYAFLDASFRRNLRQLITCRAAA
TAAR1 agonist: human TAAR1 agonism | Q96RJ0 | CHO RD-HGA16 TAAR1, Fluo-8 calcium fluorescence; vehicle wells 0%, saturating PEA agonist 100% | activation, % at 3 µM | 0.99% of 360,000 active | AID 624467;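 active = activation above the mean activation of all test compounds in the run plus 3 SD, cut at about 38% in these data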
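System: CHO-derived RD-HGA16 cells with stable Gα16 and human TAAR1. Times: 17-24 h plating, Fluo-8 75 min 37 °C, 30 min RT. Measured by: calcium-sensitive Fluo-8 signal, excitation 470-495, emission 515-575 nm. Read-out basis: % activation relative to PEA EC100 response. Control set: DMSO and PEA EC100. Repeats: no replicates (n 1).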
OX1R antag-2: antagonists of human orexin 1 receptor; O43613; CHO/OX1R cells, Fluo-8 calcium fluorescence, orexin A; inhibition, % at 5 µM; 0.43% of 330,000 active; AID 434989;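 active = inhibition above its plate's threshold, mean inhibition of all tested compounds on the plate plus 3 SD, cut at about 37% in these data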;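 also: 0% = orexin A challenge wells and 100% = SB-334867-A antagonist wells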
TAAR1 ag confirm: confirmation of human TAAR1 agonists; CHO RD-HGA16 TAAR1, Fluo-8 calcium fluorescence; scaled: DMSO 0%, maximal phenethylamine 100%; 82% of 2,400 active; shares compounds with TAAR1 agonist; activation, % at 3 µM;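 active = activation above a cutoff set at the run's mean compound activation plus 3 SD, cut at about 39% in these data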
Ga16 ag counter: nonselective agonism, TAAR1 counter-screen; 50% of 2,400 active; shares compounds with TAAR1 agonist; CHO-Ga16 parental, Fluo-8 calcium fluorescence; normalized to maximal ATP response, DMSO zero; activation, % at 3 µM;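 active = activation above the run cutoff, the mean activation over all tested wells plus 3 SD, cut at about 12% in these data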;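 also: 0% = DMSO wells and 100% = maximal ATP response on the peak over basal ratio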
TAAR1 desensitize: counter-screen for human TAAR1 agonists: agonists that desensitize TAAR1. 46% of 2,400 active. shares compounds with TAAR1 agonist. AID 651951. inhibition, % at 3 µM. CHO RD-HGA16 hTAAR1, Fluo-8 calcium, beta-PEA response inhibition;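 active = inhibition above the run cutoff, the mean inhibition of all test compounds plus 3 SD, cut at about 49% in these data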;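 also: beta-PEA stimulus applied at its EC80; loss of beta-PEA calcium signal after compound pretreatment read as receptor desensitization; 0% = DMSO with beta-PEA at EC80 and 100% = DMSO alone without agonist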
Ga16 nonsel ant: counter-screen for TAAR1 agonists: nonselective Ga16 antagonists; shares compounds with TAAR1 agonist; CHO-Ga16 ATP-induced calcium, Fluo-8 fluorescence; inhibition, % at 3 µM; 39% of 2,400 active; AID 651952;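 active = inhibition above the plate's mean compound inhibition plus 3 SD, computed per plate, cut at about 22% in these data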;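 also: 0% = EC80 ATP with DMSO and 100% = DMSO wells without ATP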
Active calls of the source: *; nt = no result shown. Compounds with a hit are over-represented: about 4.6% of the library has one in this group of screens.

SMILES | CHO parental Ca | TAAR1 antagonist | OX1R antag-1 | GPR7 antagonist | TAAR1 agonist | OX1R antag-2 | TAAR1 ag confirm | Ga16 ag counter | TAAR1 desensitize | Ga16 nonsel ant
COC(=O)Cc1ccccc1NS(=O)(=O)c1ccc(C)cc1 | nt | -18.0 | nt | nt | -0.3 | nt | nt | nt | nt | nt
O=C(Nc1ccccc1)OCCCCOC(=O)Nc1ccccc1 | nt | 34.5 | nt | nt | 53.8* | nt | 15.3 | 13.8* | 12.0 | 10.4
O=c1cc(N2CCc3ccccc3C2)[nH]c(=O)n1C1CCCCC1 | -8.8 | -6.0 | 15.0 | 2.4 | 2.7 | -21.0 | nt | nt | nt | nt
CCCCN(CCCC)c1ccc(C(=O)c2ccccc2C(=O)O)c(O)c1 | 94.0* | 91.8* | 17.9 | 7.8 | 107.2* | 78.1* | 37.6* | 38.7* | 63.9* | 56.5*
NC(N)=NN=C(c1ccc(F)cc1)c1ccc(C(F)(F)F)cc1 | nt | -1.3 | nt | nt | 51.2* | nt | 64.6* | 31.5* | 34.5 | 28.1*
COc1ccc2oc(C(=O)OCC(=O)NCc3ccccc3OC)c(C)c2c1 | 56.1* | 91.2* | 11.1 | nt | 69.9* | -4.0 | 22.8 | 4.7 | 51.8* | 15.5
Cc1ccc(S(=O)(=O)N2CC3C(=O)C[C@@H](c4ccccc4)N(S(=O)(=O)c4ccccc4Cl)C3CC2c2ccccc2)cc1 (some centres not stated) | nt | 12.7 | nt | nt | 0.1 | nt | nt | nt | nt | nt
CCCCOc1ccc(C(=O)Nc2ccc(N3CCN(C)CC3)cc2)cc1 | -11.0 | 23.4 | 23.1 | -4.4 | 47.9* | -5.2 | 68.0* | 2.8 | 68.2* | 17.8
CN1CCN(c2nc3cc(N4CCOCC4)ccc3s2)CC1 | nt | 16.1 | nt | nt | 1.4 | nt | nt | nt | nt | nt
CC(=O)c1cccc(OCC(O)CNCCc2ccc(Cl)cc2)c1 (configuration not stated) | -17.2 | nt | -1.4 | 14.2 | nt | -6.5 | nt | 6.5 | nt | -1.0
O=C1S/C(=C\c2ccc(N3CCOCC3)o2)C(=O)N1c1ccccc1 | -3.8 | 82.9* | 16.2 | -6.1 | 208.9* | -19.3 | 140.4* | 162.7* | 81.6* | 87.4*
O=C(N[C@H](C(=O)N1CCC[C@H]1C(=O)NCCc1ccccc1Cl)c1ccccc1)c1ccc(Cl)cc1Cl | nt | 35.6 | nt | nt | 29.5 | nt | nt | nt | nt | nt
CCN1CCN(C(=O)c2cc(-c3ccc(Cl)s3)nc3ccccc23)CC1 | nt | 4.8 | nt | -8.1 | 19.7 | nt | nt | nt | nt | nt
COC(=O)c1cnc(Nc2nc(C(N)COCc3ccccc3)cs2)nc1C(F)(F)F (configuration not stated) | nt | -2.2 | nt | nt | 13.0 | nt | nt | nt | nt | nt
COc1ccc(Nc2cc(C)c3c(O)cccc3n2)cc1 | -10.5 | nt | 32.2 | 2.5 | nt | -9.5 | nt | 6.1 | nt | 13.2
CN1CCc2c(c3ccccc3n2C)C1 | -0.9 | 13.9 | 4.6 | -2.7 | 54.9* | 1.9 | 81.2* | 0.0 | 36.6 | 5.6
COc1ccccc1CCNC(=O)C(=O)NCC1OCCCN1S(=O)(=O)c1ccc(F)cc1C (configuration not stated) | -18.2 | 4.0 | 47.3 | -18.4 | 57.8* | -2.0 | 64.2* | 3.8 | 20.5 | 12.1
CCCNC(=O)C1(C)CCN(C(=O)c2ccc(F)c(Cl)c2)C1 (configuration not stated) | nt | 3.2 | nt | nt | 3.0 | nt | nt | nt | nt | nt
O=c1cc(N2CCc3ccccc3C2)[nH]c(=O)n1-c1ccccc1Cl | -10.5 | 26.7 | -5.8 | -5.6 | 78.7* | -20.8 | 61.9* | 3.6 | 2.3 | 12.3
CC(Sc1ccc(Cl)cc1)C(=O)Nc1ccc(S(=O)(=O)N2CCOCC2)cc1 (configuration not stated) | 8.3 | 50.4* | 13.8 | 24.8 | 91.7* | 6.3 | 90.5* | 47.8* | 72.8* | 39.4*
Cc1ccc(-n2c(=O)cc(N3CCc4ccccc4C3)[nH]c2=O)cc1 | -3.7 | 2.8 | 4.5 | -8.2 | 87.2* | -8.6 | 4.0 | 0.2 | 8.6 | 5.7
Cc1cc(C(=O)N2CCC2(C)C(=O)NCC(C)(C)C)nn1C (configuration not stated) | nt | 0.6 | nt | nt | 0.3 | nt | nt | nt | nt | nt
CCc1nc2c(OCCn3cccc3)cccn2c1N(C=O)Cc1ccccc1 | nt | 5.5 | nt | nt | -0.4 | nt | nt | nt | nt | nt
O=C(NC(=S)NNC(=O)c1ccccc1O)c1ccc(F)cc1 | 4.1 | 20.6 | 16.0 | -2.9 | 90.0* | -0.1 | 54.5* | 58.4* | 20.1 | 21.9*
COCC1OC(OC(C)C(O)c2cnc3nc(N)[nH]c(=O)c3n2)C(O)C(OC)C1O (configuration not stated) | nt | -0.9 | nt | nt | 0.1 | nt | nt | nt | nt | nt
SMILES | CHO parental Ca | TAAR1 antagonist | OX1R antag-1 | GPR7 antagonist | TAAR1 agonist | OX1R antag-2 | TAAR1 ag confirm | Ga16 ag counter | TAAR1 desensitize | Ga16 nonsel ant
Cc1ccccc1C(=O)N1CCN(C(=O)C(=O)c2cccc(C(F)(F)F)c2)CC1 | nt | -8.4 | nt | nt | 1.9 | nt | nt | nt | nt | nt
Cc1ccc(NC(=O)Cn2c(C)cc(C)c(C#N)c2=O)c(Cl)c1 | -9.8 | 3.7 | 17.1 | -2.8 | 11.1 | -19.4 | nt | nt | nt | nt
COc1ccc(CC(N)c2csc(NC(=O)CCc3ccccc3)n2)cc1 (configuration not stated) | nt | 59.3* | nt | nt | 61.9* | nt | 31.2 | 27.9* | 40.4 | 37.5*
COc1ccc(NC(=O)C2Cc3c(-c4cccc(C(C)=O)c4)ccnc3O2)cn1 (configuration not stated) | nt | -5.5 | nt | nt | 3.6 | nt | nt | nt | nt | nt
CN(CCc1ccccn1)C1CC(=O)N(c2ccc(Cl)cc2)C1=O (configuration not stated) | -25.0 | 6.6 | 16.6 | -3.3 | 67.5* | -33.4 | 17.1 | -0.4 | -3.3 | 1.2
Cc1ccc(C(=O)NC(=S)NNC(=O)c2ccccc2O)cc1 | -10.5 | 31.9 | -1.6 | -14.2 | 114.1* | 3.6 | 127.4* | 96.7* | 77.0* | 44.7*
Cn1c(CN2CCCCC2)nc2cc(NS(=O)(=O)c3ccc(Cl)cc3)ccc21 | -11.7 | 8.8 | 7.6 | 2.1 | 70.2* | 12.6 | 76.9* | 40.5* | 38.8 | 23.3*
